From ChEMBL document CHEMBL4196017, “Design, synthesis and identification of silicon-containing HCV NS5A inhibitors with pan-genotype activity” (Eur J Med Chem, 2018) come the findings set out here.

A short description of data set [1]: Metabolic stability in rat liver microsomes assessed as parent compound remaining at 0.2 uM preincubated for 5 mins followed by NADPH addition measured up to 60 mins by UPLC-MS/MS analysis. It is filed as ADME, microsome. Particulars: read-out: Stability. In outline:
(§1)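 Pooled mouse, rat or human liver microsomes 0.2 mg/mL with 1 mM NADPH, 5 mM MgCl2, 100 mM potassium phosphate pH 7.4 and 0.2 µM compound; 5-min preincubation at 37 °C, NADPH start, sampled at 5, 15, 30, 60 min; ice-cold acetonitrile stop; UPLC-MS/MS; percent parent remaining at 60 min.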

A short description of data set [2]: AUC (0 to t) in beagle dog at 2 mg/kg, po administered as single dose by UPLC-MS/MS analysis. It is filed as ADME, organism-based, Canis lupus familiaris. The following applies: in vivo.
A short description of data set [3]: Ratio of drug uptake in Sprague-Dawley rat liver to plasma at 10 mg/kg, ig administered as single dose measured after 0.5 hrs by UPLC-MS/MS analysis. It is filed as ADME, organism-based. The following applies: po.
Data set [4] is described as follows: Efflux ratio of apparent permeability in human Caco2 cells after 90 mins by UPLC-MS/MS analysis. The format is ADME, cell-based. Particulars: Caco-2. Put shortly: (§2)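 Caco-2 cells on Transwell inserts grown 21-23 days to TEER ≥200 Ω cm²; rinsed with warm HBSS, preincubated 30 min at 37 °C in 2% BSA with or without inhibitor; compound in 2% BSA added apical or basolateral, 90 min at 37 °C; receiver sampled, UPLC-MS/MS; duplicate; Papp calculated.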

A further data set addresses hERG (KCNH2) (Homo sapiens, UniProt Q12809). Kind of data set: Inhibition of human ERG assessed as reduction in peak tail current at 3 uM at holding potential of -80 mV by patch clamp method relative to control. Put shortly:
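Whole-cell patch clamp, room temperature; hold -80 mV, 2 s +50 mV depolarization then 3 s -50 mV repolarization every 30 s; peak tail current referenced to initial 50 ms step to -50 mV; 3 min vehicle stabilization, then test solution until stable (<5% over ~5 sweeps) or 6 min max; mean ± SD, n = 3.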

Data set [5] is described as follows: Cytotoxicity against HUVEC assessed as growth inhibition at 50 uM relative to control. The following applies: human, read-out: GI. It is filed as cell-based. Put shortly: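 HUVEC from healthy donors exposed to compound at 50 µM; percent inhibition reported as mean of n = 3.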
Data set [6] is described as follows: Ratio of drug uptake in Sprague-Dawley rat liver to plasma at 10 mg/kg, ig administered as single dose measured after 2 hrs by UPLC-MS/MS analysis. Particulars: po. It is filed as ADME, organism-based.
A short description of data set [7]: Protein binding in dog plasma at 10 uM after 6 hrs by UPLC-MS/MS based equilibrium dialysis method. The following applies: read-out: PPB (converted). The format is ADME, cell-free, Canis lupus familiaris. In outline: (§3)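 Equilibrium dialysis: plasma (pH 7.4) preincubated 15 min at 37 °C, spiked with compound at 1 or 10 µM (0.5% DMSO final); dialysed against 100 mM phosphate buffer pH 7.4, 6 h at 37 °C, 100 rpm; donor and receiver samples analysed by UPLC-MS/MS.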
(In general: In equilibrium dialysis free small molecules cross a membrane that holds back macromolecules.)

Data set [8] is described as follows: Metabolic stability in human liver microsomes assessed as parent compound remaining at 0.2 uM preincubated for 5 mins followed by NADPH addition measured up to 60 mins by UPLC-MS/MS analysis. It is filed as ADME, microsome. The following applies: read-out: Stability. Put shortly: as §1
Data set [9] is described as follows: Metabolic stability in mouse liver microsomes assessed as parent compound remaining at 0.2 uM preincubated for 5 mins followed by NADPH addition measured up to 60 mins by UPLC-MS/MS analysis. It is filed as ADME, microsome. The following applies: read-out: Stability. In outline:
as §1
On the technique in general: Microsomes from liver hold many membrane-bound enzymes, among them those of drug oxidation.

For a further data set, the target named is Cytochrome P450 3A4 (Homo sapiens, UniProt P08684). The experiment in a line: Inhibition of CYP3A4 in human liver microsomes at 1 to 10 uM using nifedipine as substrate preincubated for 5 mins followed by NADPH addition measured after 30 mins by UPLC-MS/MS analysis relative to control. It is filed as ADME. The following applies: 0.5 h.
Data set [10] in a line: Tmax in beagle dog at 2 mg/kg, po administered as single dose by UPLC-MS/MS analysis. The format is ADME, organism-based, Canis lupus familiaris. Particulars: in vivo.
The target in the next data set is T1, Cytochrome P450 1A2 (Homo sapiens, UniProt P05177).
T1 sequence (P05177 whole entry): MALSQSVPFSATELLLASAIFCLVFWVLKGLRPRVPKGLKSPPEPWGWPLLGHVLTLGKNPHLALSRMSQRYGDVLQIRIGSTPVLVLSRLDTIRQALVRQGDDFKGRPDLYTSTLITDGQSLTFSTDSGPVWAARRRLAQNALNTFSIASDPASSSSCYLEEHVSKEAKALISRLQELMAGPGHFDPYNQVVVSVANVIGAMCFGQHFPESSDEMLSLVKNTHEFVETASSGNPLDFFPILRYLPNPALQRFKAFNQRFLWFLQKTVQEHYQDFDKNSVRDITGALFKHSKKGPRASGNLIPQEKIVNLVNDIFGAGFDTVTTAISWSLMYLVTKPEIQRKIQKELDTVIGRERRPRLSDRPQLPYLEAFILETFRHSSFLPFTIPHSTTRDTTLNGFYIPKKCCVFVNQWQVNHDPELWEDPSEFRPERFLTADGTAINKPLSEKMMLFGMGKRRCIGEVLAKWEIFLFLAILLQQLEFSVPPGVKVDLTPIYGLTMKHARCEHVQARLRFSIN
The experiment in a line: Inhibition of CYP1A2 in human liver microsomes at 1 to 10 uM using phenacetin as substrate preincubated for 5 mins followed by NADPH addition measured after 30 mins by UPLC-MS/MS analysis relative to control. Particulars: 0.5 h. It is filed as ADME.

The target of a further data set is Cytochrome P450 2C9 (Homo sapiens, UniProt P11712). The experiment in a line: Inhibition of CYP2C9 in human liver microsomes at 1 to 10 uM using tolbutamide as substrate preincubated for 5 mins followed by NADPH addition measured after 30 mins by UPLC-MS/MS analysis relative to control. The format is ADME. The following applies: 0.5 h.
Data set [11] can be described thus: AUC (0 to t) in mouse at 10 mg/kg, ig administered as single dose by UPLC-MS/MS analysis. The format is ADME, organism-based. Particulars: in vivo, po. In outline:
(§4)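 Adult male mice (12 h light-dark, 22 °C, 55% humidity) fasted 12 h with free water, then given a single 10 mg/kg intragastric dose; plasma concentrations by UPLC-MS/MS; PK parameters calculated by software.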

Data set [12] can be described thus: Apparent permeability from basolateral to apical side in human Caco2 cells after 90 mins by UPLC-MS/MS analysis. It is filed as ADME, cell-based. Particulars: Caco-2. In outline: as §2
Background: Passage across Caco-2 layers is used to estimate intestinal permeability.

The next data set deals with Cytochrome P450 2C19 (Homo sapiens, UniProt P33261). The experiment in a line: Inhibition of CYP2C19 in human liver microsomes at 1 to 10 uM using (S)-mephenytoin as substrate preincubated for 5 mins followed by NADPH addition measured after 30 mins by UPLC-MS/MS analysis relative to control. Particulars: 0.5 h. The format is ADME.
A short description of data set [13]: Protein binding in human plasma at 10 uM after 6 hrs by UPLC-MS/MS based equilibrium dialysis method. It is filed as ADME, cell-free. Particulars: read-out: PPB (converted). Put shortly:
as §3

Data set [14] can be described thus: Cmax in mouse at 10 mg/kg, ig administered as single dose by UPLC-MS/MS analysis. Also on record: dose 10 mg/kg, route intragastric. Particulars: in vivo, po. The format is ADME, organism-based. In outline:
as §4

The nature of data set [15]: Protein binding in rat plasma at 10 uM after 6 hrs by UPLC-MS/MS based equilibrium dialysis method. The format is ADME, cell-free. The following applies: read-out: PPB (converted). Put shortly:
as §3

Data set [16] can be described thus: Cmax in beagle dog at 2 mg/kg, po administered as single dose by UPLC-MS/MS analysis. The format is ADME, organism-based, Canis lupus familiaris. Also on record: dose 2 mg/kg, route oral. The following applies: in vivo.
Data set [17] in a line: Half life in mouse at 10 mg/kg, ig administered as single dose by UPLC-MS/MS analysis. The format is ADME, organism-based. The following applies: in vivo, po. Put shortly:
as §4

Data set [18] can be described thus: Apparent permeability from apical to basolateral side in human Caco2 cells after 90 mins by UPLC-MS/MS analysis. The format is ADME, cell-based. The following applies: Caco-2. In outline: as §2

Chain of hERG (KCNH2) (Q12809 whole entry): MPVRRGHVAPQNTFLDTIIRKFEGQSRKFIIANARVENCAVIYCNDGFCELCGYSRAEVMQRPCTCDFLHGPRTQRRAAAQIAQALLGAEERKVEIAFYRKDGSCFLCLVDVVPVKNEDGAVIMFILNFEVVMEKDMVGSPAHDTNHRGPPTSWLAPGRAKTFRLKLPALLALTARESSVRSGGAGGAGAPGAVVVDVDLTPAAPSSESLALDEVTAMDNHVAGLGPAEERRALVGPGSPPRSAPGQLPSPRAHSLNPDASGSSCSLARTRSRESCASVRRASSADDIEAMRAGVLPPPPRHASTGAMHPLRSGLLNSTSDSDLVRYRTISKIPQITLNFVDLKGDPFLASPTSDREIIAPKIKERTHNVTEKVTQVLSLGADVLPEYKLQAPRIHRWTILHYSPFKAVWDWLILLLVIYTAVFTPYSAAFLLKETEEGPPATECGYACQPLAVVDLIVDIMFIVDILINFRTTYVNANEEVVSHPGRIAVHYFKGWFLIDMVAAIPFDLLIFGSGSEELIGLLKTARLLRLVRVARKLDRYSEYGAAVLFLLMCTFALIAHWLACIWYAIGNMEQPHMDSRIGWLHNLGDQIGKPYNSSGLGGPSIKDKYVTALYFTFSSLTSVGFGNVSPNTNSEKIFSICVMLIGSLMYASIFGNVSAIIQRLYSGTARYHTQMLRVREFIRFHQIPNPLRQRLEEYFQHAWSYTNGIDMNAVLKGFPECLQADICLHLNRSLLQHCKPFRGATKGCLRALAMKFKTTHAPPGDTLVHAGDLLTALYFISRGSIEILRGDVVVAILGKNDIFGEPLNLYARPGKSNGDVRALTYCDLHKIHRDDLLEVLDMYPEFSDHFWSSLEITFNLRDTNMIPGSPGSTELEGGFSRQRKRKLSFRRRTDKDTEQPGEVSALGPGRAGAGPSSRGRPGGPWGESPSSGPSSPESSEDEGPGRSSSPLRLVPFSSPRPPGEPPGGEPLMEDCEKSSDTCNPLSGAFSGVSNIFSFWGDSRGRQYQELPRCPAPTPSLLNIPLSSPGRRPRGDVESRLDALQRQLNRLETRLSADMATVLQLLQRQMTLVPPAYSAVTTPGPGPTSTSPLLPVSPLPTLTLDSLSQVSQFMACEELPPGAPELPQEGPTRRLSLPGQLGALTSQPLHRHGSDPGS
Chain of Cytochrome P450 3A4 (P08684 whole entry): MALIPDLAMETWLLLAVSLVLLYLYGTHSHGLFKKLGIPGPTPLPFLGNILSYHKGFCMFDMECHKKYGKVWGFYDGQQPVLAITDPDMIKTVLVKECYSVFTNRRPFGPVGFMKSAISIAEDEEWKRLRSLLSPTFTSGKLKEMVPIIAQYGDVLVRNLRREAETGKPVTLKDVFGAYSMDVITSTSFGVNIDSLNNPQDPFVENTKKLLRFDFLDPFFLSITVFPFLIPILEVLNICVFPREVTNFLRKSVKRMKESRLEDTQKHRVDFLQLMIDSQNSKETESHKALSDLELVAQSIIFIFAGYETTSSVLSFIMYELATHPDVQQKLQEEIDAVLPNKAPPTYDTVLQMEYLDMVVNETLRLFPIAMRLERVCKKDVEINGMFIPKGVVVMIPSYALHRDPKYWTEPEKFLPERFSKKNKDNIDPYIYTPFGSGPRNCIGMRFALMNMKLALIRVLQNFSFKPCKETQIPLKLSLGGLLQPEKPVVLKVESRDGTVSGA
Chain of Cytochrome P450 2C19 (P33261 whole entry): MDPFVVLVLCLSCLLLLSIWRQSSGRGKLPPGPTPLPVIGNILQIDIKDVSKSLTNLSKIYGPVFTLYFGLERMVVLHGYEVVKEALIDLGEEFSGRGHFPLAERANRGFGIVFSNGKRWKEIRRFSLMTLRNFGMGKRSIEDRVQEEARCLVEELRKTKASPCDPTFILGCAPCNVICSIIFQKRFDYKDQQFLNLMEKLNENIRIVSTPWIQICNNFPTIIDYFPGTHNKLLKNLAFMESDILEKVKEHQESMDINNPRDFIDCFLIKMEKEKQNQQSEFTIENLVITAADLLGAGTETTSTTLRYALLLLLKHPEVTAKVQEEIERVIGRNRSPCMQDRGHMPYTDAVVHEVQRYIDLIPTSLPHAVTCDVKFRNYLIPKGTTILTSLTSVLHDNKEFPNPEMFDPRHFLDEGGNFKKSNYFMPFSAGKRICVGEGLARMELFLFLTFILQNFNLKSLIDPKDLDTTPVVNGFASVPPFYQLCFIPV
Chain of Cytochrome P450 2C9 (P11712 whole entry): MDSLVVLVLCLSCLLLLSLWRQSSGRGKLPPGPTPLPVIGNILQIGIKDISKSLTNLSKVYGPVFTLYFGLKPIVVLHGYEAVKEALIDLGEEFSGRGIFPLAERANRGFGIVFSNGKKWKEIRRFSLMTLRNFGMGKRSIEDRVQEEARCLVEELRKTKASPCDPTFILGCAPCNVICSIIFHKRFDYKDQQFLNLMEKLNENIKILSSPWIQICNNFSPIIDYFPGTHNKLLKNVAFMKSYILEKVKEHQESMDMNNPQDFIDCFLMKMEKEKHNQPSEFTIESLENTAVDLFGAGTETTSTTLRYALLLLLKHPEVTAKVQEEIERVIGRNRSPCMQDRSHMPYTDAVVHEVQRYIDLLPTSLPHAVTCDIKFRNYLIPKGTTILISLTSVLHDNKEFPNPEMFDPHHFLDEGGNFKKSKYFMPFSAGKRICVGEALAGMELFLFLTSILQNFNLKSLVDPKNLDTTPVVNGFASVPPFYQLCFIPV

For `CC[Si](CC)(CC)c1ccc(N2[C@H](c3ccc(NC(=O)[C@@H]4CCCN4C(=O)[C@@H](NC(=O)OC)C(C)C)cc3)CC[C@H]2c2ccc(NC(=O)[C@@H]3CCCN3C(=O)[C@@H](NC(=O)OC)C(C)C)cc2)cc1`, the values for the remaining at 1 h, 0.2 µM in [1], in data set [8] and in data set [9] were 98%, 85.6% and 92.7%, respectively. Further, the AUC(0-t) (in general, the area under the concentration-time curve up to a stated or last time point) in data set [2] came out at 605 ng·h/mL; in data set [11], 3040 ng·h/mL. Further, the partition ratio (Kp) (usually tissue or fluid exposure divided by exposure in the circulation) at 0.5 h in data set [3] was determined as 7.22. The efflux ratio (usually a quotient of directional permeabilities that is used to spot active efflux) at 1.5 h in [4] is 0.8. Further, at hERG (KCNH2), the inhibition at 3 µM is 6.9%. In [5], the inhibition at 50 µM turned out to be 16.6%. The concentration ratio (Kp) at 2 h in [6] is 28.1. The fraction unbound at 6 h, 10 µM in data set [7] was 6e-05; in data set [13] it was 8e-05; in [15], 0.00017. The “inhibition (INH)” value against Cytochrome P450 3A4, at Cytochrome P450 1A2, on Cytochrome P450 2C9 and against Cytochrome P450 2C19 was “Not Active” throughout. Further, the time of peak concentration (Tmax) – broadly, the time at which the peak concentration occurs – in [10] is 10.5 h. Also, the Papp B→A (as a rule, the apparent permeability from the basolateral to the apical side of a cell layer) at 1.5 h in [12] is 0.05 ×10⁻⁶ cm/s. Further, the Cmax (usually the peak of the concentration-time curve) in [14] amounted to 198 ng/mL; in data set [16] it was 29.2 ng/mL. Besides, the half-life (in general, the time needed for the level to fall by half in the phase considered) in data set [17] was 22.5 h. For the same compound, the Papp A→B (in general, the apparent permeability from the apical to the basolateral side of a cell layer) at 1.5 h in data set [18] was determined as 0.07 ×10⁻⁶ cm/s.

With `COC(=O)N[C@H](C(=O)N1CCC[C@H]1C(=O)Nc1ccc([C@@H]2CC[C@@H](c3ccc(NC(=O)[C@@H]4CCCN4C(=O)[C@@H](NC(=O)OC)C(C)C)cc3)N2c2ccc(C(C)(C)C)cc2)cc1)C(C)C` [OMBITASVIR], the figures for the remaining at 1 h, 0.2 µM in [1], in data set [8] and in data set [9] were 101%, 96.2% and 88.7%, respectively. The results for the exposure AUC(0-t) in data set [2] and in data set [11] were 188 ng·h/mL and 6480 ng·h/mL, respectively. Further, in data set [3], the Kp at 0.5 h came to 43.4. In addition, in data set [4], the efflux ratio at 1.5 h came out at 6.7. For the same compound, the inhibition at 3 µM on hERG (KCNH2) turned out to be 1.1%. Moreover, the inhibition at 50 µM in data set [5] is 11.8%. For the same compound, the Kp at 2 h in data set [6] is 24.6. Also, the results for the fraction unbound at 6 h, 10 µM in [7], in [13] and in [15] were 1e-05, 4e-05 and 1e-05, respectively. In addition, the “inhibition (INH)” value at Cytochrome P450 3A4, at Cytochrome P450 1A2, at Cytochrome P450 2C9 and against Cytochrome P450 2C19 was “Not Active” in each case. Further, the time to peak (Tmax) in [10] was 8.3 h. Besides, in [12], the apparent permeability from basolateral to apical (Papp B→A) at 1.5 h was 0.54 ×10⁻⁶ cm/s. The values for the Cmax in data set [14] and in [16] were 583 ng/mL and 15.7 ng/mL, respectively. Moreover, the half-life in data set [17] is 7.7 h. Also, the apparent permeability from apical to basolateral (Papp A→B) at 1.5 h in data set [18] was 0.08 ×10⁻⁶ cm/s.
